Assay outcomes (PubChem BioAssay)
The entries come from a sample that favours hits as a whole.
HUVEC prolif 384 = inhibitors of human endothelial cell proliferation; HUVEC proliferation, CellTiter-Glo luminescence, 72 h; stronger effect = lower value; viability, % at 10 µM (by protocol); 1.1% of 86,000 active; AID 648;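 active = viability at or below 30%; inactive = viability above 30%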
Fibroblast inh = blocks proliferation of human lung fibroblasts. LL 47 human lung fibroblast viability, ATP luminescence; stronger effect = lower value. viability, % at 10 µM. 1.1% of 85,000 active. AID 719;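 active = viability at or below 50% in the single dose screen; inactive = viability above 50%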;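 note: compound exposure lasted 72 h before the ATP readout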
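Benchmarks: Cell-only wells, no compound | Test system: LL 47 human lung fibroblasts, passage 12 or lower | Input: 1,150 cells/well | Measured by: CellTiter-Glo luminescence measuring cellular ATP | Medium: IMEM, 15% FBS supplement | Schedule: Overnight attachment after seeding, then 72 h compound exposure at 37 °C | Doses: Compound addition at 0.1% DMSO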
H69AR inhibit = blocks growth of human H69AR lung tumor cells; H69AR lung tumor viability, ATP luminescence, 72 h; stronger effect = lower value; viability, % at 10 µM; 6% of 85,000 active; AID 598;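 active = viability at or below 40%; inactive = viability above 40%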;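 note: multidrug resistant small cell line overexpressing MRP-1 efflux transporter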
HCT116 bCat-KO = beta-catenin-lacking colon tumor cell growth suppression; AID 818; viability, % at 10 µM; 1.5% of 140,000 active; HCT116 beta-catenin knockout viability, CellTiter-Glo, 60 h; stronger effect = lower value;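 active = viability at or under a set limit, the compound median less 4 SD, cut at about 6% in these data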
PTEN del growth = PTEN-deleted cell growth suppression; HCT116 PTEN-null viability, CellTiter-Glo, 60 h; stronger effect = lower value; viability, % at 10 µM; AID 827; 1.2% of 140,000 active;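 active = viability at or below a set limit, 4 SD under the median of all tested compounds, cut at about 3.7% in these data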;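 note: PTEN knockout HCT116 line with beta catenin targeted HCT116 as companion control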
A number is an active result; - = inactive; . = no result shown.

SMILES	HUVEC prolif 384	Fibroblast inh	H69AR inhibit	HCT116 bCat-KO	PTEN del growth
CCOC(=O)/C(C#N)=C1/C=CN(c2ccc(C)cc2)C=N1	-	-	-	-	-
COc1cccc(-c2cc(C(=O)NCC3CCCO3)c3ccccc3n2)c1 (stereo not drawn)	.	.	.	-	-
O=C1NC(c2ccc3c(c2)OCO3)Oc2ccccc21 (stereo not drawn)	-	-	-	-	-
CC(C)(C)C1CCc2c(sc(NC(=O)CSc3ncn[nH]3)c2C#N)C1 (stereo not drawn)	-	-	-	-	-
O=C(NCc1ccco1)c1cccn2c(=O)c3cc4ccccc4cc3nc12	-	-	21	2.6	1.7
S=C(Nc1ccc(Br)cc1)NC1CCCC1	.	.	.	-	-
CC(CCc1ccccc1)NC(=O)COc1ccc(S(=O)(=O)N2CCOCC2)cc1[N+](=O)[O-] (stereo not drawn)	.	.	.	-	-
COc1cc(/C=N/N(C)c2ccccc2)cc(Cl)c1O	-	-	15.8	-	-
O=C(COc1ccccc1-c1ccccc1)N/N=C/c1cccc2ccccc12	.	.	.	4.3	-
COCCCn1c(SCC(=O)n2c(C)c(C)c3ccccc32)nnc1-c1ccoc1C	-	-	-	-	-
CCOC(=O)C1=C(C)OC(N)=C(C#N)C1c1cc2c(cc1Br)OCO2 (stereo not drawn)	-	-	30.0	-	-
CCCc1sc(N)nc1-c1ccc(C)cc1	.	.	.	-	-
CCC(=O)NC(c1ccccc1OC)c1ccc2cccnc2c1O (stereo not drawn)	4.1	11	1.8	3.9	2.7
COc1cc(Nc2ccccc2Cl)c([N+](=O)[O-])nc1[N+](=O)[O-]	-	-	16.6	-	-
CCOC(=O)N1CCN(C(=O)CSc2cc(C)nc3c(-c4ccccc4OC)c(C)nn23)CC1	-	-	39	-	-
CC(C)(C)C1CCC2(CC1)C(C#N)=C(SCC(=O)NC1CCCCC1)NC(=O)C2C#N (stereo not drawn)	-	-	9.6	-	-
C/C(=N\NC(=O)CCCNc1ccc(C)cc1)c1ccccn1	.	.	.	5.8	-
CC1CCN(S(=O)(=O)c2ccc(Cl)cc2)CC1	-	-	-	-	-
Cc1ccccc1N1Cc2ccccc2C1	.	.	.	-	-
Cc1cc(C)nc(SCC(=O)c2ccc3c(c2)OCCO3)n1	.	.	.	-	-
CCCCn1c(=N)n(CCOc2ccc(C)cc2)c2ccccc21	.	.	.	1.9	1.9
CCCn1nc(C(=O)NC2CCCc3ccccc32)c2ccccc2c1=O (stereo not drawn)	.	.	.	-	-
COc1cccc(CNc2ccc(N3CCC(C)CC3)cc2)c1OC	-	-	13.7	-	-
Cc1cccc(N2CCN(C(=O)Cn3sc4nc(C)cc(C)c4c3=O)CC2C)c1 (stereo not drawn)	-	23	0.0	1.6	1.4
c1ccc(Nc2nc(N3CCCCC3)nc(N3CCNCC3)n2)cc1	.	.	.	1.5	1.4
SMILES	HUVEC prolif 384	Fibroblast inh	H69AR inhibit	HCT116 bCat-KO	PTEN del growth
Cc1ccc2c(c1)c1c(n2CC(O)Cn2c(C)nc3ccccc32)CCCC1 (stereo not drawn)	10.8	-	1.5	-	-
COc1ccc2cc(C(c3nnnn3C(C)(C)C)N3CCc4ccccc4C3)c(=O)[nH]c2c1 (stereo not drawn)	-	-	-	3.5	-
COC(=O)c1ccc2c(c1)NC(=O)C(N1CCCC1)S2 (stereo not drawn)	.	.	.	-	-
CN(C)c1ccccc1C(=O)c1ccccc1N(C)C	-	-	14	-	-
Clc1ccc2[nH]c3c(NCCCN4CCOCC4)ncnc3c2c1	-	-	-	5.0	-
COc1ccc(/C(N)=N/OC(=O)c2ccc(C)c([N+](=O)[O-])c2)cc1OC	-	-	24	-	-
CN1CCN(C(c2cccnc2)c2ccc3cccnc3c2O)CC1 (stereo not drawn)	-	-	15.6	-	-
COc1ccccc1NC(=O)/C(C#N)=C/c1cc([N+](=O)[O-])ccc1N1CCCC1	.	.	.	-	-
O=C(NCc1ccco1)c1ccc(Cn2c(=O)c3ccccc3n(Cc3cccc(Cl)c3)c2=O)cc1	-	-	30.9	-	-
COc1cccc(/C=C/C(=O)Nc2ccc(OC)nc2)c1	.	.	.	-	-
O=C(CSc1nc2ncc(Br)cc2[nH]1)Nc1ccc2c(c1)OCO2	-	-	2.5	-	-
CCCCOc1ccc(C(=O)OC2CC(C)N(C)CC2C)cc1 (stereo not drawn)	15.2	-	-	-	-
O=C(COC(=O)Cc1ccc(S(=O)(=O)N2CCOCC2)s1)NCc1ccc(Cl)cc1	.	.	.	-	-
C/C(=N\OCC(=O)Nn1c(=O)[nH]c2ccccc2c1=O)c1ccccc1	.	.	.	-	-
Cc1ccccc1OCCC(=O)NCCc1ccc(S(N)(=O)=O)cc1	.	.	.	-	-
Cc1ccc(NC(=O)C2CCN(S(C)(=O)=O)CC2)cc1	-	-	-	-	-
Cc1cccc(N2CCN(CC(=O)NCC3CCCCC3)CC2)c1C	-	-	-	-	-
CCOC(=O)CN1C(=O)S/C(=C/C=C/c2ccc(N(C)C)cc2)C1=O	.	.	.	-	-
CCOC(=O)c1c(CNCCN(CC)CC)n(C)c2cc(Br)c(OC)cc12	-	-	33.5	-	-
CCOC(=O)NC(NCCc1ccccc1)(C(F)(F)F)C(F)(F)F	-	-	12	-	-
Cn1c(C(=O)NCCN2CCc3ccccc3C2)cc2c(=O)n(C)c3ccccc3c21	-	-	15	-	-
COCCN(C(=O)CN1CCN(S(=O)(=O)c2ccc(F)cc2)CC1)c1c(N)n(Cc2ccccc2)c(=O)[nH]c1=O	.	.	.	-	-
O=C(CCS(=O)(=O)c1ccccc1)Nc1nc(-c2ccccn2)cs1	-	-	4.0	.	.
Cc1nc2c(=O)n(C)c(=O)n(C)c2nc1Cl	.	.	.	3.6	-
CCOC(=O)c1oc2ccc(S(=O)(=O)n3nc(-c4ccc(OC)cc4)cc3N)cc2c1C	-	-	26.7	-	-
SMILES	HUVEC prolif 384	Fibroblast inh	H69AR inhibit	HCT116 bCat-KO	PTEN del growth
O=C(CSCC(=O)N1CCCc2ccccc21)Nc1nc(-c2ccccc2)cs1	.	.	.	-	-
CCC(Sc1nc2n[nH]c(C)c2c(=N)n1-c1cc(Cl)ccc1C)C(=O)N1CCOCC1 (stereo not drawn)	-	-	15.8	-	-
CCOC(=O)c1c(CN2CCN(C)CC2)oc2ccc(OC)cc12	-	-	-	-	-
N#CC1(C#N)COC23CCCCC2C1(C#N)C(=N)O3 (stereo not drawn)	-	-	8.2	-	-
COCCN(C(=O)C(F)(F)F)C(C(=O)NC1CCCCC1)c1ccco1 (stereo not drawn)	-	-	-	-	-
CC1CCCN(C(=O)c2ccc(S(=O)(=O)N3CCC(c4nc5ccccc5s4)CC3)cc2)C1 (stereo not drawn)	-	-	32	.	.
CCOc1ccc(C(=O)N/N=C/c2cccc3cccnc23)cc1	.	.	.	-	-
COc1cc(Br)cc2cc(C(=O)OC3CCN(C)CC3)c(=O)oc12	-	-	35.8	.	.
CC(=O)Nc1cccc(Oc2cc(C#N)c(C#N)cc2N2CCCCCC2)c1	-	-	32	-	-
